What was measured:
[1] = target: T1, Retinal dehydrogenase 2 (Gallus gallus) (UniProt O93344); test: (§1) Inhibition of N-terminal His6-tagged recombinant chick RALDH2 expressed in Escherichia coli BL21(DE3) cells at 250 nM using RAL as substrate assessed as remaining activity preincubated for 40 mins followed by all-trans-retinaldehyde and substrate addition measured after 30 mins in presence of NAD+ by fluorescence assay
T1 sequence (whole entry): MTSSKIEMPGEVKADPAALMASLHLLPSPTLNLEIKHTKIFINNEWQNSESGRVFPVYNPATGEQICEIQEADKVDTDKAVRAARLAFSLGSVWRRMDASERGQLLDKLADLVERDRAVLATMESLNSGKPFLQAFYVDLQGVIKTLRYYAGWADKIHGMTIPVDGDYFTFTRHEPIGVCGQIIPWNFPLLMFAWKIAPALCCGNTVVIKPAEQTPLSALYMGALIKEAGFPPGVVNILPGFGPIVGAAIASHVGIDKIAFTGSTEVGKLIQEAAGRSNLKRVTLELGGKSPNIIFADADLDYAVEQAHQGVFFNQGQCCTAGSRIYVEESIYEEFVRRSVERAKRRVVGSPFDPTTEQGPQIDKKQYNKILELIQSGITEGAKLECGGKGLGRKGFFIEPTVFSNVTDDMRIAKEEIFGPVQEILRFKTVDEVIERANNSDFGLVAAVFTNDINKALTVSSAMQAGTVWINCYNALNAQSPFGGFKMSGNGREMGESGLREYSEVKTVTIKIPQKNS
How it was run: (§2)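 Chick RALDH2 (91 nM) pre-incubated with 250 nM inhibitor for 0–80 min at 37°C, alone or with 250 μM retinaldehyde or 250 μM NAD+. Reaction then started with the missing substrate and/or cofactor (250 μM retinaldehyde, 4 mM NAD), 30 min at 37°C. Fluorimetric NADH; % activity remaining. Triplicates.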

Retinal dehydrogenase 2 [2] = target: T2, Retinal dehydrogenase 2 (Gallus gallus, UniProt O93344); test: Inhibition of RALDH2 in living intact choroid isolated from 4 day recovering chick eyes assessed as inhibition of ATRA synthesis after 24 hrs in presence of […]
T2 sequence (O93344 whole entry): T1 sequence (whole entry)

[3] = target: T1, Retinal dehydrogenase 2 (Gallus gallus); test: as §1, with “5” for “40”; how it was run: as §2
[4] = target: T1, Retinal dehydrogenase 2 (Gallus gallus); test: Inhibition of N-terminal His6-tagged recombinant chick RALDH2 expressed in Escherichia coli BL21(DE3) cells at 50 nM using RAL as substrate assessed as remaining activity preincubated for 20 mins followed by compound washout by ultrafiltration and subsequent addition of substrate and measured after 30 mins in presence of NADH by fluorescence assay (reference value: 100.0 +/- 11.57%)
How it was run: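 Chick RALDH2 (91 nM) pre-incubated 20 min with 0–50 nM inhibitor. Unbound inhibitor removed by ultrafiltration before adding 250 μM retinaldehyde and 4 mM NAD+, 30 min at 37°C. NADH measured fluorimetrically. Activity expressed as % of vehicle. Triplicates; one-way ANOVA with Bonferroni test.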

[5] = target: T1, Retinal dehydrogenase 2 (Gallus gallus); test: as §1, with “80” for “40”; how it was run: as §2
[6] = target: T1, Retinal dehydrogenase 2 (Gallus gallus); test: as §1, with “10” for “40”; how it was run: as §2
[7] = target: T1, Retinal dehydrogenase 2 (Gallus gallus); test: Inhibition of chick RALDH2 expressed in doxycycline-inducible HEK293 cells assessed as inhibition of ATRA synthesis at 0.5 uM after 24 hrs in presence of […]
[8] = target: T1, Retinal dehydrogenase 2 (Gallus gallus); test: Inhibition of N-terminal His6-tagged recombinant chick RALDH2 expressed in Escherichia coli BL21(DE3) cells at 250 nM using RAL as substrate assessed as enzyme recovery preincubated with compound and 250 uM NAD+ up to 80 mins and measured after 30 mins in presence of NAD+ by fluorescence assay; parameters: scale not given: the % may be the effect or the level left; how it was run: as §2
HEK293 [9] = test: Cytotoxicity against doxycycline-inducible chicken RALDH2 expressing HEK293 cells by measuring DNA content after 24 hrs in presence of proteinase K by Pico-green dye-based fluorescence assay; assay type: functional, cell-based; settings: Homo sapiens, HEK293, 24 h
How it was run: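 Doxycycline-induced (Dox)RALDH2-eGFP HEK293 cells treated with compound in low-serum DMEM. Homogenate aliquots taken before ultracentrifugation were digested with proteinase K (0.05% w/v in 10 mM EDTA, 0.1 M sodium phosphate pH 6.5) at 60°C overnight. DNA measured by PicoGreen fluorescence. Toxicity curves span 0.01–50 μM over 24 h. Two experiments, n = 5 per concentration.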

HEK293 [10] = test: Cytotoxicity against doxycycline-inducible chicken RALDH2 expressing HEK293 cells by measuring ATP production after 24 hrs by CelTiter-Glo assay; assay type: cell-based; settings: Homo sapiens, HEK293, 24 h
How it was run: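 (Dox)RALDH2-eGFP HEK293 cells seeded at 10,000/well in DMEM + 10% FBS for 24 h, then switched to DMEM with 0.1% FBS containing 0–50 μM compound in DMSO (<0.5%) for 24 h at 37°C, 5% CO2. ATP read by luminescence and expressed as % of vehicle (0.5% DMSO) control. Two experiments, n = 5 per concentration.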

[11] = target: T1, Retinal dehydrogenase 2 (Gallus gallus); test: Inhibition of N-terminal His6-tagged recombinant chick RALDH2 expressed in Escherichia coli BL21(DE3) cells up to 500 nM using RAL as substrate assessed as rate of inactivation preincubated up to 40 mins followed by substrate addition and measured after 30 mins in presence of NADH by fluorescence assay
How it was run: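 Chick RALDH2 pre-incubated 10, 20 and 40 min with 0–500 nM inhibitor, then assayed with retinaldehyde/NAD+ by fluorimetric NADH. kobs taken from linear regression of log % activity remaining versus pre-incubation time. KI and kinact obtained by nonlinear regression of kobs versus inhibitor concentration.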

Retinal dehydrogenase 2 [12] = target: T2, Retinal dehydrogenase 2; test: Inhibition of N-terminal His6-tagged recombinant chick RALDH2 expressed in Escherichia coli BL21(DE3) cells using RAL as substrate measured after 30 mins in presence of NADH by Morrison's plot analysis
How it was run: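 Ki obtained by fitting the Morrison tight-binding equation to the 20-min pre-incubation retinaldehyde/NADH fluorescence inhibition data. Inputs were enzyme concentration (RALDH1 0.358, RALDH2 0.091, RALDH3 0.355, hRALDH2 0.176 μM), substrate concentration and Km. Triplicates from 3–5 independent experiments.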

[13] = target: T1, Retinal dehydrogenase 2 (Gallus gallus); test: Inhibition of chick RALDH2 expressed in doxycycline-inducible HEK293 cells assessed as inhibition of ATRA synthesis at 1 uM after 24 hrs in presence of […]; assay type: cell-based

Activity [1]: 16.3%
EC50 (Retinal dehydrogenase 2 [2]): 0.12 µM
Activity [3]: 39.2%
Activity [4]: 23%
Activity [5]: 16.5%
Activity [6]: 30.4%
inhibition [7]: 47%
Activity [8]: 52 to 65%
kobs [11]: 2.8e-05 to 0.012 min⁻¹
Ki (Retinal dehydrogenase 2 [12]): 0.0051 µM
inhibition [13]: 92%
Structure (SMILES): CC1=C(/C=C/C(C)=C/C=C/C(C)=C/C(=O)C(Cl)Cl)C(C)(C)CCC1
IC50 (HEK293 [9]): 2.94 µM
IC50 (HEK293 [10]): 3.09 µM

Source: ChEMBL document CHEMBL4261642, “Design, synthesis, and ex vivo evaluation of a selective inhibitor for retinaldehyde dehydrogenase enzymes” (Bioorg Med Chem, 2018)
